A word on the IC50: it is the concentration that inhibits the measured activity by half. By inhibition is commonly meant the drop in the measured response relative to a control, in per cent. High values mean a strong effect, low ones a weak effect.

We go through eight compounds from ChEMBL document CHEMBL2375348, “Aminopropylindenes derived from Grundmann's ketone as a novel chemotype of oxidosqualene cyclase inhibitors” (Eur J Med Chem, 2013).

For one assay, the target named is Cycloartenol synthase (Arabidopsis thaliana, UniProt P38605). Description: Inhibition of Arabidopsis thaliana cycloartenol synthase expressed in Saccharomyces cerevisiae SMY8[pSM60.21] using [14C]-(3S)-2,3-oxidosqualene as substrate. In short, it runs like this: (§1)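 ERG7-deficient hem1 yeast SMY8 strains were grown aerobically at 30 °C in YPD with hemin and ergosterol, then induced in YPG with hemin (plus ergosterol for A. thaliana). Lyticase/Potter homogenates were incubated with [14C]-(3S)-2,3-oxidosqualene (1000 cpm) at increasing inhibitor levels. Reactions were stopped with KOH/MeOH and saponified at 80 °C for 30 min; extracted conversion was read by TLC radioscan. IC50 came from nonlinear regression; two experiments, each in duplicate.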
Sequence of Cycloartenol synthase (P38605 whole entry): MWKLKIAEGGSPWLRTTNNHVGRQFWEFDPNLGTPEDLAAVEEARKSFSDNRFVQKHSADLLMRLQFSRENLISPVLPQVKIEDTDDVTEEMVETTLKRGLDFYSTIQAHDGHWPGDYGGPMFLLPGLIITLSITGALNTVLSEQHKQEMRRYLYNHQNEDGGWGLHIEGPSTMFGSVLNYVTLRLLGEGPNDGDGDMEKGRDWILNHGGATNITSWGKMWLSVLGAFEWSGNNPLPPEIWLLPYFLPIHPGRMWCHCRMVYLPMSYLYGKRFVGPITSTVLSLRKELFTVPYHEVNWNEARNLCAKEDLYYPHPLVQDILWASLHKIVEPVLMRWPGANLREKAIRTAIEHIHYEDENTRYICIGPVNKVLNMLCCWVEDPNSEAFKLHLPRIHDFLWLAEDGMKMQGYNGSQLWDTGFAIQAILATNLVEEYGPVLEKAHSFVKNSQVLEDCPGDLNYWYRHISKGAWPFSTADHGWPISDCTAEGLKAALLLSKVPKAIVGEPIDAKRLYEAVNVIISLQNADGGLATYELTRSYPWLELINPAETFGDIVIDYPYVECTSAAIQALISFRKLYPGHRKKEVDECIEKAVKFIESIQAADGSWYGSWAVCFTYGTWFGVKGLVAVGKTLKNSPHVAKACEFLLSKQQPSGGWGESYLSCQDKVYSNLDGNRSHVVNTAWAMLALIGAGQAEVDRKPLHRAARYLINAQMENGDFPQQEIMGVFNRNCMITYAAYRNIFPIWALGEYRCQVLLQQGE

Assay [1] in a line: Inhibition of Trypanosoma cruzi lanosterol synthase expressed in Saccharomyces cerevisiae SMY8[pBJ1.21] using [14C]-(3S)-2,3-oxidosqualene as substrate. The gist of the method: as §1
Assay [2] deals with T1, Lanosterol synthase (Homo sapiens, UniProt P48449).
T1 sequence (P48449 whole entry): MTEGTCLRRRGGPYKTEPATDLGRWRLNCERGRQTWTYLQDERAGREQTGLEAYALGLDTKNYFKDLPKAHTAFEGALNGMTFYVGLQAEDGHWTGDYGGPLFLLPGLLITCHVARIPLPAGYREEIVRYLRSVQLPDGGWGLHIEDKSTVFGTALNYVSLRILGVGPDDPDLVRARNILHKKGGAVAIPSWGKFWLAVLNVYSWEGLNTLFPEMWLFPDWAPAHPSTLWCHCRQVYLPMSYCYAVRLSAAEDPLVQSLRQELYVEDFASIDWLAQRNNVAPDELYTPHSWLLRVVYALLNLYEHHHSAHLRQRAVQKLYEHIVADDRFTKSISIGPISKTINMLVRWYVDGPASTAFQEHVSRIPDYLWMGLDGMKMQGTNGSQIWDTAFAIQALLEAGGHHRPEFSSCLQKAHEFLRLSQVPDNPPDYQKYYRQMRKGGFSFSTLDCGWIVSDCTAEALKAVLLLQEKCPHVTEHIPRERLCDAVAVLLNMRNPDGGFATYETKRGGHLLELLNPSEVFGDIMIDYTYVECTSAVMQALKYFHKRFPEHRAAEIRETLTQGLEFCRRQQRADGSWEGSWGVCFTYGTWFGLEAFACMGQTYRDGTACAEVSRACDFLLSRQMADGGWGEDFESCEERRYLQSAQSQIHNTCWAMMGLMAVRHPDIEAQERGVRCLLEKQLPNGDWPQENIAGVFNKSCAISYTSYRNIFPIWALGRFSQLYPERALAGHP
Description: Inhibition of human lanosterol synthase expressed in Saccharomyces cerevisiae SMY8[pSOB1.1] using [14C]-(3S)-2,3-oxidosqualene as substrate.

Assay [3] has as its system HL-60. Description: Cytotoxicity against human HL60 cells after 24 hrs by MTT assay. The note with it: HL-60, 24 h. The assay is classed as cell-based.
The next assay has as its target T2, Lanosterol synthase ERG7 (Saccharomyces cerevisiae S288c, UniProt P38604).
T2 sequence (P38604 whole entry): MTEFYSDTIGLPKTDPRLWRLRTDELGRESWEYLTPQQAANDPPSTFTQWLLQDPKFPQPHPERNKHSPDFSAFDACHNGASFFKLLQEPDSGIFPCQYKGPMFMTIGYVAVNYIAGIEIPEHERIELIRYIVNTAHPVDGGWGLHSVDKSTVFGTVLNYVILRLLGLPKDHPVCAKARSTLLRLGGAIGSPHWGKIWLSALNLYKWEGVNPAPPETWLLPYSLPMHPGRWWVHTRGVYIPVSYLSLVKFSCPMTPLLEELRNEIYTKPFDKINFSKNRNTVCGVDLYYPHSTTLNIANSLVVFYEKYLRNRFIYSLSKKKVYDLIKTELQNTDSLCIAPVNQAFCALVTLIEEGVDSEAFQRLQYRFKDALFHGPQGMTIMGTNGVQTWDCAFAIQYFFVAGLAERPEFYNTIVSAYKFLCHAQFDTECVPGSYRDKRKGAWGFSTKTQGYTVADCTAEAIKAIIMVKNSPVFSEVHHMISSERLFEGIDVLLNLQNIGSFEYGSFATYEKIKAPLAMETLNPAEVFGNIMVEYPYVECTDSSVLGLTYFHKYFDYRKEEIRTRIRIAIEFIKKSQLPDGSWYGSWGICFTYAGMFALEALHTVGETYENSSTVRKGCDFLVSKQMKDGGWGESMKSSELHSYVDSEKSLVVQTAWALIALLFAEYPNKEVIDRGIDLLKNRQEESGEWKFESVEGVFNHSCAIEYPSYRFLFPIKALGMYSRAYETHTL
Description: Inhibition of wild type yeast lanosterol synthase expressed in Saccharomyces cerevisiae SMY8[pSM61.21] using [14C]-(3S)-2,3-oxidosqualene as substrate. In short, it runs like this: as §1

The target in assay [4] is T3, Lanosterol synthase (Pneumocystis carinii, UniProt Q96WJ0).
T3 sequence (Q96WJ0 whole entry): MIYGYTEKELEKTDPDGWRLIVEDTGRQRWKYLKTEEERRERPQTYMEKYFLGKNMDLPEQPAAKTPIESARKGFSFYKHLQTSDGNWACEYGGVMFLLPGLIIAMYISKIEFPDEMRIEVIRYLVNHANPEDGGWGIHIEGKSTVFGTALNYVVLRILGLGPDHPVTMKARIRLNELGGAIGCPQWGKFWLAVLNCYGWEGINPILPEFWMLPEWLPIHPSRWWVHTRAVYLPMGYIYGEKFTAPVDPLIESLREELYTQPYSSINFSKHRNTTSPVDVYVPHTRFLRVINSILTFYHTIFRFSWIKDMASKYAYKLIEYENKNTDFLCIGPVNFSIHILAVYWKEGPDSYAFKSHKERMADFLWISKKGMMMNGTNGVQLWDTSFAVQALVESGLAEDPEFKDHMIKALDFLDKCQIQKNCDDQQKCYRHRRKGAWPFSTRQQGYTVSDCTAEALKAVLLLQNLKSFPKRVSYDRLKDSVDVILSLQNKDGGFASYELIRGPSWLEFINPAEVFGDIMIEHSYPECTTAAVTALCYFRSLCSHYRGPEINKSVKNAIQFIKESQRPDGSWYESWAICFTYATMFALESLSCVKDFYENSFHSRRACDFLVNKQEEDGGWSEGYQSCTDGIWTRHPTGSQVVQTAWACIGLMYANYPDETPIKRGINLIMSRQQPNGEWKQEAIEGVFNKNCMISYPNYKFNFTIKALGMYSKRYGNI
Description: Inhibition of Pneumocystis carinii lanosterol synthase expressed in Saccharomyces cerevisiae SMY8[pBJ4.21] using [14C]-(3S)-2,3-oxidosqualene as substrate. The gist of the method: as §1

Assay [5] relates to HL-60. In words: Inhibition of cholesterol biosynthesis in human HL60 cells at 1 uM. The class given is functional. In short, it runs like this: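 HL-60 cells were incubated with 2-13C-acetate and inhibitor at 1 μM, in triplicate. Newly made 13C-labelled cholesterol was separated from pre-existing unlabelled cholesterol by GC-MS. Decrease in cholesterol biosynthesis was expressed against untreated controls.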

For `CC(C)CCC[C@@H](C)[C@H]1CCC2=C(CCC[n+]3ccccc3)CCC[C@@]21C`, the IC50 on Cycloartenol synthase is 200 nM; in assay [1] it was > 20000 nM; against Lanosterol synthase [2] it was 12.5 µM; in the assay on HL-60 [3], 3.5 µM; on Lanosterol synthase ERG7, 4200 nM; on Lanosterol synthase [4] it was 11 µM.
For `CN(C)Cc1ccc(C2CCC(N(C)C(=O)c3ccc(Cl)cc3)CC2)cc1` (configuration not stated), 1 µM produced 60% inhibition in the assay with HL-60 [5]. Moreover, in the assay on HL-60 [3], the IC50 was > 50 µM.
Take `C=CCN(C)CCCC1=C2CC[C@H]([C@H](C)CCCC(C)C)[C@@]2(C)CCC1`: the IC50 was 600 nM against Cycloartenol synthase; 800 nM in assay [1]; 1 µM against Lanosterol synthase [2]; > 100 µM in the assay on HL-60 [3]; 1500 nM against Lanosterol synthase ERG7; 0.9 µM at Lanosterol synthase [4]. Besides, the inhibition at 1 µM in the assay on HL-60 [5] is > 90%.
On to `CNCCCC1=C2CC[C@H]([C@H](C)CCCC(C)C)[C@@]2(C)CCC1`, for which the IC50 was > 20000 nM at Cycloartenol synthase; > 20000 nM in assay [1]; > 20 µM at Lanosterol synthase [2]; > 100 µM in the assay with HL-60 [3]; > 20000 nM at Lanosterol synthase ERG7; > 20 µM on Lanosterol synthase [4].
For the compound `CC(C)CCC[C@@H](C)[C@H]1CCC2=C(CCCN(C)C)CCC[C@@]21C`, the concentration for half-maximal inhibition (IC50) was 300 nM against Cycloartenol synthase; 600 nM in assay [1]; 4.5 µM against Lanosterol synthase [2]; > 100 µM in the assay with HL-60 [3]; 1300 nM against Lanosterol synthase ERG7; 13 µM on Lanosterol synthase [4]. The inhibition at 1 µM with HL-60 [5] is > 90%.
As for `CC(C)CCC[C@@H](C)[C@H]1CCC2=C(CCCN3CCCCC3)CCC[C@@]21C`, the IC50 on Cycloartenol synthase is 500 nM; in assay [1], > 20000 nM; at Lanosterol synthase [2] it was 11.9 µM; with HL-60 [3], > 100 µM; at Lanosterol synthase ERG7, 2100 nM; against Lanosterol synthase [4], 17 µM.
As to `CC(C)CCC[C@@H](C)[C@H]1CCC2=C(CCC[N+](C)(C)[O-])CCC[C@@]21C`, the IC50 at Cycloartenol synthase is 1300 nM; in assay [1], 3000 nM; on Lanosterol synthase [2] it was > 20 µM; with HL-60 [3], 20 µM; on Lanosterol synthase ERG7 it was 2500 nM; against Lanosterol synthase [4], 15 µM.
Turning to `C=CCN(C)CCCCCCOc1ccc(C(=O)c2ccc(Br)cc2)c(F)c1`, the inhibition at 1 µM with HL-60 [5] was > 90%. In addition, the IC50 in the assay on HL-60 [3] was 8 µM.
